18 compounds from ChEMBL document CHEMBL1134363 (J Med Chem, 2001) can be followed below.

Test [1] concerns the target T1, Adrenergic receptor alpha-2 (Rattus norvegicus, UniProt P22086+P19328+P22909).
T1 sequence (P22086 whole entry): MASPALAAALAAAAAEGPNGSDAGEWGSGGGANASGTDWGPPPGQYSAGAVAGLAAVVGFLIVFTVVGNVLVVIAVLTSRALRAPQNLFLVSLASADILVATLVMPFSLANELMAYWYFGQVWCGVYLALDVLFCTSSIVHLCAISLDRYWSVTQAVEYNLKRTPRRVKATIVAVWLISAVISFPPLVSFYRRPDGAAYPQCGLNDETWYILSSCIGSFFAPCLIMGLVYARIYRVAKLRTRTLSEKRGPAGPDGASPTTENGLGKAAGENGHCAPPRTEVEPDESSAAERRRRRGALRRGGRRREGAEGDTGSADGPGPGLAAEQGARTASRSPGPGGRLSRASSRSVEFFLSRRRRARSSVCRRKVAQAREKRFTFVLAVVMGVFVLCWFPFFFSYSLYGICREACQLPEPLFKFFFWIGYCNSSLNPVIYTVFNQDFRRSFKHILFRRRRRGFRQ
T1 sequence (P19328 whole entry): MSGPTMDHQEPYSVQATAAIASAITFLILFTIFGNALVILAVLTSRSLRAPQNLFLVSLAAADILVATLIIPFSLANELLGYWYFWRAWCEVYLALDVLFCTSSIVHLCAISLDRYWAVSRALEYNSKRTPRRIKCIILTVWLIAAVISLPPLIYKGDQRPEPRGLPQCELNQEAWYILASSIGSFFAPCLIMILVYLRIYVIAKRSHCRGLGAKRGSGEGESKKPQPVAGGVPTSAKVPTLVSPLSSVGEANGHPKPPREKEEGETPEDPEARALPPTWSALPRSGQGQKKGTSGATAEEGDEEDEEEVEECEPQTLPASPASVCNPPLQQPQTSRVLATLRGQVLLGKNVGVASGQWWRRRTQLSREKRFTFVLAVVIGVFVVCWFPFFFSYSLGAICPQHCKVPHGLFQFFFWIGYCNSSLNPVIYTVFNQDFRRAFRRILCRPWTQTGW
T1 sequence (P22909 whole entry): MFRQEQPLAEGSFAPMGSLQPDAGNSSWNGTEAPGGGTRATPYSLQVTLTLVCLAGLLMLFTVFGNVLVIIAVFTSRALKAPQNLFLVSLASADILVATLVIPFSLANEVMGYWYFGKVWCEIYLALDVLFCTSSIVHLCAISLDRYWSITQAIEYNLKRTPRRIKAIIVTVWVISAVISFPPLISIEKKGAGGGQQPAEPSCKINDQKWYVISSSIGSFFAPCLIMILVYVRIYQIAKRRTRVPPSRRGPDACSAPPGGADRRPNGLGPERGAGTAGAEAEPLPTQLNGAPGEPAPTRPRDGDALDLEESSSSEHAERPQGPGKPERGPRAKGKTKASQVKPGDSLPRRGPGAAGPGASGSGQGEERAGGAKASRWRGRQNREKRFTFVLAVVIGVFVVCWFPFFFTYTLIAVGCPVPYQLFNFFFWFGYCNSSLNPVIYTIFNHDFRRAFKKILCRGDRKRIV
Kind of test: In vitro binding affinity against alpha-2 adrenergic receptor of rat in presence of [3H]-RX 821002 radioligand. In kind it is protein assay.

Test [2] deals with T2, Adrenergic receptor alpha-1 (Rattus norvegicus, UniProt P15823+P23944+P43140).
T2 sequence (P15823 whole entry): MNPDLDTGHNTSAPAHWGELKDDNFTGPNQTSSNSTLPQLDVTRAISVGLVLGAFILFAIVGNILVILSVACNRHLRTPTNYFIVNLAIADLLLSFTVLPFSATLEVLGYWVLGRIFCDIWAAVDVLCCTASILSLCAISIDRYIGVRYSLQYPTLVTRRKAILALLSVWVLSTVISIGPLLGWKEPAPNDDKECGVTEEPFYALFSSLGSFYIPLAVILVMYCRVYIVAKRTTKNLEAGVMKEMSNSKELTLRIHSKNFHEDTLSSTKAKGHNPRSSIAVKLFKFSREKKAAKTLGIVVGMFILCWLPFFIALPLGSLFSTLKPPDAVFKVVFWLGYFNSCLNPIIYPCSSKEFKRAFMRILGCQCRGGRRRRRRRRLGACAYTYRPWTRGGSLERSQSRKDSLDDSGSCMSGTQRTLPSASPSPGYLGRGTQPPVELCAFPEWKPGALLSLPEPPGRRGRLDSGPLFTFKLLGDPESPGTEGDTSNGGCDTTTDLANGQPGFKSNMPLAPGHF
T2 sequence (P23944 whole entry): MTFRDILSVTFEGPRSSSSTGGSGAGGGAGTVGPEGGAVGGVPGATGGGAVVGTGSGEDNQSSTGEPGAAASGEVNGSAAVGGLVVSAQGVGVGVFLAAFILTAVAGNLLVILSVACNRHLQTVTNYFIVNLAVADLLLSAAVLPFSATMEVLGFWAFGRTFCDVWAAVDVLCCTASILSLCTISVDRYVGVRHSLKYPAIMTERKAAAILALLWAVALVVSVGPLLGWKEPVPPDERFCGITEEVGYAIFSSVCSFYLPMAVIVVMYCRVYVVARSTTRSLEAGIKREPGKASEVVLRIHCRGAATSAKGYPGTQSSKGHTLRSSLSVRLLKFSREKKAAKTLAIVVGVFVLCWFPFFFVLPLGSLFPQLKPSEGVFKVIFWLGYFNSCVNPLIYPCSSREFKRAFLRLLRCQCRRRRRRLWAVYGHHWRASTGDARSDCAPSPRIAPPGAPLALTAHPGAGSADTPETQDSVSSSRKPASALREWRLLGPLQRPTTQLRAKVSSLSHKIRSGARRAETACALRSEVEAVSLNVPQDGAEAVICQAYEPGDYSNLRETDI
T2 sequence (P43140 whole entry): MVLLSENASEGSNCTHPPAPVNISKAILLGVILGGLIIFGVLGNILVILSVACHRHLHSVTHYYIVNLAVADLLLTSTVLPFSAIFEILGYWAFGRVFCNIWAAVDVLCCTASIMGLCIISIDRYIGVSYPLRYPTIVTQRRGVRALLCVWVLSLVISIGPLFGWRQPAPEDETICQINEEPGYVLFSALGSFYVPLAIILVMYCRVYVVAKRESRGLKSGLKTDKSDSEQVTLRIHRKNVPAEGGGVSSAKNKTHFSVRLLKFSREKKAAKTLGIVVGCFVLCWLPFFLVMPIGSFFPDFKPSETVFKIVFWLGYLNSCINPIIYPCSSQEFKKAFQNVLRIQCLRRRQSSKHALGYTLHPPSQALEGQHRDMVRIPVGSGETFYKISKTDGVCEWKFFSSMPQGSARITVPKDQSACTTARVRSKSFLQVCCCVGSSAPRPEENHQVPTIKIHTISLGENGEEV
Kind of test: In vitro binding affinity against alpha-1 adrenergic receptor of rat in presence of [3H]-prazosin radioligand. Format: protein assay.

The target of test [3] is T3, Alpha-2A adrenergic receptor (Homo sapiens) (UniProt P08913).
T3 sequence (whole entry): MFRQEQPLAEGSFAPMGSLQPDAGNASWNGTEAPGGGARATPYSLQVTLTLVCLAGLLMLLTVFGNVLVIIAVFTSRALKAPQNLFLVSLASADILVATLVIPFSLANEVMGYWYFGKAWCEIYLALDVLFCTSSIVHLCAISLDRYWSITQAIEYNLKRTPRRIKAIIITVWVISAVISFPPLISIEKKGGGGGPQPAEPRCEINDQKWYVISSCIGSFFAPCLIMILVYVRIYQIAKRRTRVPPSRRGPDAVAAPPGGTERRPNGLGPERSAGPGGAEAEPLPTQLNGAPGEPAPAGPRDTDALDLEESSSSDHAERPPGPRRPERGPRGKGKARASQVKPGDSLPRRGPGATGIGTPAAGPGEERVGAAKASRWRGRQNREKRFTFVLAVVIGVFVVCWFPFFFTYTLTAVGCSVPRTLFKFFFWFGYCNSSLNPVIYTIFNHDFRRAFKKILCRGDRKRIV
Kind of test: Antagonistic activity as [35S]GTP gamma-S binding at alpha-2a adrenergic receptor expressed in CHO cells. In kind it is functional, cell-based. In a few lines:
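Membranes (40 μg/mL) from CHO cells stably expressing human α2A receptor, preincubated 30 min at room temperature with drug in 20 mM HEPES pH 7.4, 100 mM NaCl, 3 μM GDP, 3 mM MgCl2; 0.2 nM [35S]GTPγS added, 60 min room temperature, NA 10 μM as agonist. Nonspecific: 10 μM GTPγS. Filtration, scintillation counting; pKB from IC50 corrected for agonist concentration/EC50.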
(In general: GTPγS resists hydrolysis and so accumulates on activated G proteins.)

Test [4] concerns the target T4, Alpha-2A adrenergic receptor (Homo sapiens, UniProt P08913).
T4 sequence (P08913 whole entry): T3 sequence (whole entry)
As to the kind of experiment: Binding affinity for human alpha-2 adrenergic receptor expressed in CHO cell. In kind it is cell-based.

In test [5] the target is Norepinephrine transporter (Rattus norvegicus, UniProt Q9WTR4). As to the kind of experiment: In vitro binding affinity was determined against NA (noradrenaline) reuptake site of rat in presence of [3H]nisoxetine radioligand.
In test [6] the target is Sodium-dependent serotonin transporter (Rattus norvegicus, UniProt P31652). Kind of test: In vitro binding affinity was determined against serotonin reuptake site of rat in presence of [3H]paroxetine radioligand.

Each structure is given as a SMILES string. A value given as a limit tells only on which side of the number the result lay.

Norepinephrine transporter, sequence (Q9WTR4 whole entry): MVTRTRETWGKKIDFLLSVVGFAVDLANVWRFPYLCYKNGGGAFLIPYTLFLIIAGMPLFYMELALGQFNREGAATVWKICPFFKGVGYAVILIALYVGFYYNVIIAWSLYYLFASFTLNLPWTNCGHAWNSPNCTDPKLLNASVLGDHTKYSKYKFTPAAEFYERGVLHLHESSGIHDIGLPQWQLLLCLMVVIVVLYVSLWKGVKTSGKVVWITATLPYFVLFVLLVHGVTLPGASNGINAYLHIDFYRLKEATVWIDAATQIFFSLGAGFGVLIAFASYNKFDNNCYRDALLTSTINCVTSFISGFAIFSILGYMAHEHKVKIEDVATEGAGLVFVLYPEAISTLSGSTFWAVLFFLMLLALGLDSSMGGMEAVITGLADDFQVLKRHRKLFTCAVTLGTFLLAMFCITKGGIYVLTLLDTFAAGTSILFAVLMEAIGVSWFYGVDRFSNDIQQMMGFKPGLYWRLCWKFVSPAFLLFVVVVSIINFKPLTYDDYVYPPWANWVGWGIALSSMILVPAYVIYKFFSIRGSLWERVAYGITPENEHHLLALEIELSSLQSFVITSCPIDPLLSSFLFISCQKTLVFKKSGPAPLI
Sodium-dependent serotonin transporter, sequence (P31652 whole entry): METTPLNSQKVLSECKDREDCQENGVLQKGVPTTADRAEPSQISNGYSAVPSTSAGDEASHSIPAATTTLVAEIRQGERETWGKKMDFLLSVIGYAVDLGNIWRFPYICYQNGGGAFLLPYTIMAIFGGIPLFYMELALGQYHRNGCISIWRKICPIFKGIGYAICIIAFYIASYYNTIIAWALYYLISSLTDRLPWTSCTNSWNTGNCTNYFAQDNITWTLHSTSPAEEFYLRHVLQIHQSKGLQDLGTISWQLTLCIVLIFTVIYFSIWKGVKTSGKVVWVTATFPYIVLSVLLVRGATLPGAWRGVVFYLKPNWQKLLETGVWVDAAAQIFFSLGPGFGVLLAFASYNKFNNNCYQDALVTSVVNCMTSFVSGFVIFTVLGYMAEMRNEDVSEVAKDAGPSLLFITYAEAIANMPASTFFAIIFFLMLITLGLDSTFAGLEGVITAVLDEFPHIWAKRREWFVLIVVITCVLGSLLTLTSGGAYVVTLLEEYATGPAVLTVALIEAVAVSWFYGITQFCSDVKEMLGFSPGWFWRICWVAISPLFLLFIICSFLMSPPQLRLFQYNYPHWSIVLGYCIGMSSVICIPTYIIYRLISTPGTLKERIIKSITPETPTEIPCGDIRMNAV

By pKB is commonly meant −log10 of the KB, conventionally taken in molar units. Higher therefore signals a small KB. By Ki is commonly meant the equilibrium dissociation constant of an inhibitor or competing ligand from its target. On to `C1=NCC(CC2Cc3ccccc3C2)N1` (stereo not given), for which the “Log Ki” value is -8.7 in test [1] and -6.3 in test [2]. Besides, the pKB in test [3] was 8.1. Moreover, the figures for the Ki in test [4], in test [5] and in test [6] were 3.98 nM, 39.8 nM and 63.1 nM, respectively.
For the compound `CNCCC(Oc1ccc(C(F)(F)F)cc1)c1ccccc1` (stereo not given), the pKB in test [3] came to 7.4.
For `Fc1cccc2c1C=C(CC1CN=CN1)CC2` (stereo not given), the “Log Ki” value was -7.4 in test [1] and -6.3 in test [2]. Moreover, the pKB in test [3] was determined as 6.8. The Ki is 39.8 nM in test [4], 126 nM in test [5] and 79.4 nM in test [6].
Regarding `C1=NC[C@H](C[C@]23CCc4ccccc4C2C3)N1` (stereo not given in full), the “Log Ki” value in test [1] is -7.3; in test [2], -5.9. In addition, the pKB in test [3] is 6.8. In addition, the Ki in test [4] is 63.1 nM; in test [5], 794 nM; in test [6], 50.1 nM.
Take `C1=NCC(CC2=Cc3ccccc3CC2)N1` (stereo not given): the “Log Ki” value is -7 in test [1] and -6.4 in test [2]. This compound also yielded a negative-log KB (pKB) in test [3] of 6.6. Further, the results for the Ki in test [4], in test [5] and in test [6] were 100 nM, 50.1 nM and 39.8 nM, respectively.
`CN[C@H](CC(C)C)C(=O)N[C@H]1C(=O)N[C@@H](CC(N)=O)C(=O)N[C@H]2C(=O)N[C@H]3C(=O)N[C@H](C(=O)N[C@H](C(=O)O)c4cc(O)cc(O)c4-c4cc3ccc4O)[C@H](O)c3ccc(c(Cl)c3)Oc3cc2cc(c3O[C@@H]2O[C@H](CO)[C@@H](O)[C@H](O)[C@H]2O[C@H]2C[C@](C)(N)[C@H](O)[C@H](C)O2)Oc2ccc(cc2Cl)[C@H]1O` [VANCOMYCIN]: the “Log Ki” value in test [1] is -6.9; in test [2], -6. Further, the negative-log KB (pKB) in test [3] stood at 6.7. Moreover, the Ki in test [5] is 15.8 nM; in test [6], 50.1 nM.
Regarding `CCC1(c2cnc[nH]2)Cc2ccccc2C1` [ATIPAMEZOLE], the Ki in test [4] was 3.16 nM; in test [5], greater than 10000 nM; in test [6], greater than 3160 nM.
Consider `Cc1ccc2c(c1)C=C(CC1CN=C(N)O1)CC2` (stereo not given), for which the “Log Ki” value is on record as -5.8 in test [1] and -6.6 in test [2]. Further, the values for the Ki in test [5] and in test [6] were greater than 1000 nM and 251 nM, respectively.
The like results for `C1=NCC(CC2COc3ccccc3O2)N1` (stereo not given) were, in that order, -7.5, -6.2, 1000 nM and 1260 nM.
The corresponding values for `C1=NCC([C@@H]2[C@@H]3Cc4ccccc4C[C@@H]32)N1` (stereo not given in full) are -5.5, -6.1, 50.1 nM and greater than 1000 nM.
For `Cc1cc2c(cc1C)CC(CC1CN=CN1)C2` (stereo not given), the “Log Ki” value in test [1] is reported as -7.6; in test [2], -6.7. Further, the Ki in test [5] is 25.1 nM; in test [6], 20 nM.
The like results for `C1=NCC(Cc2cc3cc(-c4ccccc4)ccc3o2)N1` (stereo not given) were, in that order, less than -5, less than -5.5, 158 nM and greater than 10000 nM.
The corresponding values for `C1=NC[C@@H](C[C@]23CCc4ccccc4C2C3)N1` (stereo not given in full) are -7.2, -5.9, 316 nM and 20 nM.
The corresponding values for `FC(F)(F)c1ccc2c(c1)C=C(CC1CN=CN1)CC2` (stereo not given) are -6.4, -5.9, greater than 10000 nM and 158 nM.
On to `C1=NCC2(CC3(Cc4ccccc4C3)C2)N1`, for which the “Log Ki” value is on record as -6.2 in test [1] and -5.3 in test [2]. For the same compound, the values for the inhibition constant Ki in test [5] and in test [6] were greater than 10000 nM and 6310 nM, respectively.
For `CCC1(c2c[nH]cn2)Cc2ccccc2C1` [ATIPAMEZOLE], the “Log Ki” value in test [2] was -5.7. In test [3], this compound registered a pKB of 8.9.
For `C1=NC[C@@]2(CC[C@@H]3Cc4ccccc4C[C@H]3C2)N1` (relative stereo), the “Log Ki” value in test [1] is -6.1; in test [2], -6.2. For the same compound, the Ki in test [5] is greater than 1000 nM; in test [6], 25.1 nM.
For `Fc1cc2c(cc1F)CC(CC1CN=CN1)C2` (stereo not given), the “Log Ki” value in test [1] is recorded as -7.3; in test [2], -6.1. The Ki in test [5] was 100 nM; in test [6], 12.6 nM.
